Bioassay records deposited in PubChem BioAssay by The Scripps Research Institute Molecular Screening Center.
DNA FID counter-1 = fluorescent intercalator displacement, NS3 helicase counter-screen | DNA fluorescent intercalator displacement, fluorescence | inhibition, % at 7.9 µM | actives 0.17% (n = 290,000) | AID 1845;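 note: 0% = vehicle and 100% = reference compound; higher means more ethidium bromide displaced from hairpin DNA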
NS3 helicase inh = blocks Hepatitis C virus NS3 helicase unwinding; inhibition, % at 10.9 µM; actives 0.56% (n = 290,000); NS3 helicase DNA unwinding, Cy5 molecular beacon fluorescence;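 active = inhibition above the mean of all tested compounds plus 3 SD, set per campaign, cut at about 35% in these data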;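 note: 0% = DMSO wells and 100% = thioflavine S control wells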
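assay system = NS3 helicase fragment of HCV | buffer or medium = MOPS pH 6.5, MgCl2, DTT, Tween20, BSA | timing = 60 min unwinding reaction at 25 °C after ATP addition | signal = Cy5 beacon fluorescence read at start and 1 h | read-out basis = % inhibition of unwinding | control set = low DMSO, high thioflavine S at 110 µM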
GPR7 antag = antagonists of human GPR7 (neuropeptides B/W receptor 1) | P48145 | GPR7-expressing cells, fluorescence antagonist assay | inhibition, % at 4.4 µM | actives 1.1% (n = 290,000) | AID 1861; in the data active = inhibition above about 16%, passing the limit was not always enough;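 note: cells stimulated with the agonist NPW; 0% = agonist with vehicle and 100% = vehicle without agonist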
EBNA-1 inh = blocks EBNA-1 binding to DNA; EBNA-1 DNA binding, fluorescence polarization; inhibition, % at 14.8 µM; actives 0.34% (n = 300,000); in the data active = inhibition above about 28%
ZTA counter = ZTA (EBV) inhibition in EBNA-1 counter-screen | actives 0.15% (n = 320,000) | ZTA-DNA binding, fluorescence polarization | P03206 | inhibition, % at 11 µM; in the data active = inhibition above about 33%
Target sequence (P03206 whole entry, looked up): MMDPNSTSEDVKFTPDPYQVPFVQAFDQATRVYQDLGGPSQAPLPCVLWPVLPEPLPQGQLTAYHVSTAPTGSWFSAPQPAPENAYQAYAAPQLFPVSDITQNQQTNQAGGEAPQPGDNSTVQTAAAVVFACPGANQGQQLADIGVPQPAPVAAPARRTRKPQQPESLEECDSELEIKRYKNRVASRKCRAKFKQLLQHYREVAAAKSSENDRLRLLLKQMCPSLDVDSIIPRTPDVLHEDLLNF
NS3 hel confirm = HCV NS3 helicase inhibition, confirmation assay; actives 31% (n = 1,600); inhibition, % at 10.9 µM; shares compounds with NS3 helicase inh; NS3 helicase DNA unwinding, Cy5 molecular beacon fluorescence; AID 1943;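 active = inhibition above the mean of all tested compounds plus 3 SD, cutoff set per campaign, cut at about 36% in these data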
DNA FID counter-2 = intercalator displacement, NS3 helicase counter-screen; shares compounds with NS3 helicase inh; DNA fluorescent intercalator displacement, fluorescence; inhibition, % at 7.9 µM; actives 4% (n = 1,600);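 note: 0% = vehicle and 100% = reference compound; higher means more displacement of ethidium bromide from the DNA hairpin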
GPR7 antag cf = human GPR7 antagonism, confirmation assay; shares compounds with GPR7 antag; GPR7-expressing cells, calcium fluorescence antagonist mode; inhibition, % at 4.4 µM; actives 52% (n = 2,400); in the data active = inhibition above about 24%;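 note: stimulated with the GPR7 agonist NPW; 0% = agonist plus vehicle and 100% = vehicle alone without agonist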
MCHR1 antagonist = counter-screen for GPR7 antagonists: antagonists of human MCHR1. AID 2148. inhibition, % at 4.4 µM. shares compounds with GPR7 antag. MCHR1-expressing cells, fluorescence antagonist assay. actives 62% (n = 2,400); in the data active = inhibition above about 22%;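 note: 0% = vehicle with agonist and 100% = vehicle without agonist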
ZTA inh confirm = EBV ZTA DNA binding inhibition, confirmation | shares compounds with ZTA counter | Zta-ZRE DNA binding, fluorescence polarization | inhibition, % at 11.1 µM | actives 30% (n = 320) | AID 2361;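 active = mean inhibition across triplicate runs above the hit threshold derived for the original primary screen, cut at about 33% in these data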;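 note: 0% = Zta with DMSO and 100% = wells lacking Zta protein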
EBNA1 counter = blocks EBNA-1 DNA binding in ZTA counter-screen | 320 tested, under 10 active | shares compounds with ZTA counter | AID 2362 | inhibition, % at 14.8 µM | fluorescence polarization; call rule not given here
Numbers without * were called inactive. Compounds with a hit are over-represented: about 2% of the library has one in this group of screens. Cut-off read from the data, not from the text of the source, unless noted: active = inhibition above about 37%; inactive = the rest.

Results for Fc1ccccc1Cc1noc(CN2CCN(c3ccc(Cl)cn3)CC2)n1 ?
DNA FID counter-1: -23; NS3 helicase inh: -15; GPR7 antag: 21*; EBNA-1 inh: 6; ZTA counter: 15; GPR7 antag cf: 13; MCHR1 antagonist: 26*

What do the screens show for `O=C(Nc1ccc(Cl)cc1)Nc1csc([N+](=O)[O-])c1`?
DNA FID counter-1: 18; NS3 helicase inh: 0; GPR7 antag: 24*; EBNA-1 inh: 0; ZTA counter: -4; GPR7 antag cf: 57*; MCHR1 antagonist: 67*

Results for CCOc1ccc(OCCC(=O)OCC(=O)Nc2cc(OCC)c(N3CCOCC3)cc2OCC)cc1 ?
EBNA-1 inh: 7; ZTA counter: -2

What do the screens show for `S=C(Nc1ccc(Cl)c(Cl)c1)NC1CCN(Cc2ccccc2)CC1`?
DNA FID counter-1: 25; NS3 helicase inh: -86; GPR7 antag: 33*; EBNA-1 inh: -11; ZTA counter: 4; GPR7 antag cf: 70*; MCHR1 antagonist: 94*

Results for CCc1ccc(CN2CCC(n3nccc3NC(=O)c3ccccc3C)CC2)cc1 ?
DNA FID counter-1: 27; NS3 helicase inh: -56; GPR7 antag: 27*; EBNA-1 inh: -13; ZTA counter: -11; GPR7 antag cf: 10; MCHR1 antagonist: 26*

How did Cc1ccc(S(=O)(=O)N2CCOCC2)cc1NC(=O)CN1CCC(Cc2ccccc2)CC1 do in these assays?
DNA FID counter-1: 4; NS3 helicase inh: -11; GPR7 antag: 37*; EBNA-1 inh: 0; ZTA counter: 2; GPR7 antag cf: 25*; MCHR1 antagonist: 38*

What do the screens show for `CC1=NN(c2cccc(C(=O)O)c2)C(=O)/C1=C\C=C\c1ccco1`?
DNA FID counter-1: -21; NS3 helicase inh: 42*; GPR7 antag: -12; EBNA-1 inh: 13; ZTA counter: 70*; NS3 hel confirm: 76*; DNA FID counter-2: 4; ZTA inh confirm: 67*; EBNA1 counter: 5

What do the screens show for `COc1cc(NC(=O)Cc2cccc3ccccc23)c(C(=O)O)cc1OC`?
DNA FID counter-1: -23; NS3 helicase inh: 10; GPR7 antag: -16; EBNA-1 inh: 7; ZTA counter: 11

What do the screens show for `O=C(Nc1ccccc1)Nc1ccc2snnc2c1`?
DNA FID counter-1: 8; NS3 helicase inh: 5; GPR7 antag: 25*; EBNA-1 inh: 1; ZTA counter: 3; GPR7 antag cf: 27*; MCHR1 antagonist: 60*

How did CCN1CCc2c(OCC(=O)N3CCCc4ccccc43)cccc2C1=O do in these assays?
DNA FID counter-1: -25; NS3 helicase inh: -4; GPR7 antag: 1; EBNA-1 inh: 4; ZTA counter: 15

Results for c1ccc(Nc2ccccc2Nc2ccccn2)nc1 ?
DNA FID counter-1: -1; NS3 helicase inh: 11; GPR7 antag: 53*; EBNA-1 inh: 8; ZTA counter: 10; GPR7 antag cf: -4; MCHR1 antagonist: -6

Results for CC1(C)C(=O)Nc2ccccc2N1C(=O)COC(=O)CNS(=O)(=O)c1ccc(F)c(F)c1F ?
ZTA counter: -5

How did O=C(NCc1cccnc1)c1cc(-c2ccccc2)on1 do in these assays?
DNA FID counter-1: 0; NS3 helicase inh: -7; GPR7 antag: -4; EBNA-1 inh: -1; ZTA counter: 0
